A number with no mark means an inactive call. Records with an inconclusive call do not appear. Calls of active or inactive are those of the source.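 How the source made its calls, unless noted: active means RAM network inhibition above 8.4% in each of two replicates, 3 SD over the compound average; inconclusive means above 8.4% inhibition in only one replicate; inactive means 8.4% inhibition or less in each replicate.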
Legend:
[1] = S. cerevisiae growth inhibition in permissive medium (OD615), pilot counter-assay for S. cerevisiae lifespan shortening project, permissive growth control (AID 705;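 active means growth inhibition above 25% in both replicates, a cutoff set 3 SD above the mean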); details: OD615, 24 h, at 10 µM, hits give high values
Outline: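 System: Engineered DeaD yeast | Buffer or medium: SC raffinose/galactose permissive medium | Doses: 10 µM single dose, 0.25% DMSO | Times: 24 h exposure, 30 °C | Measured by: OD615 turbidity read | Read-out: Yeast growth inhibition indicated by reduced 24 h OD615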

[2] = S. cerevisiae growth inhibition in restrictive medium, OD615, pilot screen, restrictive growth control, yeast lifespan reduction project (AID 706;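 active means growth inhibition above a set limit, 3 SD over mean compound inhibition, in both replicates, cut at about 43% in these data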;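 further: modified DeaD lifespan yeast strain shifted to restrictive glucose medium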); details: OD615, 48 h, at 10 µM, hits give high values
Outline: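 Assay system: engineered S. cerevisiae DeaD strain; Buffer or medium: CSMM-D glucose medium; Dosing: 10 µM compound, 0.25% DMSO; Times: cell pre-growth 4 h, compound exposure 48 h, 30 °C; Detection: absorbance (optical density) measured at 615 nm.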

[3] = viability of HCT116 without oncogenic beta-catenin – human colon tumor cells, pilot screen (AID 823;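 active means cell viability at or below a set limit in both duplicate runs, the limit being the all-compound median minus 4 SD, cut at about 23% in these data, passing the limit was not always enough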;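 further: 0% = wells killed by 20 µM Hyamine and 100% = untreated DMSO cell wells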); details: HCT116 beta-catenin knockout viability, CellTiter-Glo, 60 h; at 10 µM; hits give low values
[4] = viability of PTEN-null HCT116 cells – cell-based, HCT116 clonal line, CellTiter-Glo, pilot screen (AID 824;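 active means viability at or below 27.92% in each of two runs, the all-compound median minus 4 SD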;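 further: 0% = 20 µM Hyamine control and 100% = vehicle cell control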); details: HCT116 PTEN-deleted viability, 60 h, at 10 µM, hits give low values
[5] = RAM pathway blockade in budding yeast – dse1pr::URA3 reporter, 5-FOA selection, pilot screen (AID 869;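 active means inhibition over a set limit, the all-compound mean plus 3 SD, in both replicate runs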;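 further: 0% = DMSO wells with no growth and 100% = 10 µM 1-NA-PP1 with full growth; RAM network block rescues cells from 5-FOA so hits raise OD615 growth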); details: S. cerevisiae dse1pr::URA3 5-FOA growth, OD615, 2 d; at 10 µM; hits give high values; strain carries analog-sensitive mutant Cbk1 kinase
[6] = RAM signaling pathway blockade in yeast – S. cerevisiae, Pdr1DBD-CYC8 efflux-inhibited sensitized strain, primary screen (AID 1298);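 further: 0% = DMSO untreated cells without growth and 100% = 10 µM 1-NA-PP1 full growth; higher means more yeast growth rescued from 5-FOA killing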; details: S. cerevisiae cbk1-as DSE1-URA3 strain, 5-FOA growth OD615, 2 d; at 50 µM; hits give high values
[7] = doxorubicin toxicity protection in MRP-1 cells – H69AR cells, CellTiter-Glo, duplicate, MRP-1 activator project, pilot screen (AID 807;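 active means viability increase at or above a cutoff of the median across tested compounds plus 3 SD, cut at about 8.5% in these data, passing the limit was not always enough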;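 further: compound pretreatment 18-22 h then 72 h combined with doxorubicin; 0% = doxorubicin alone and 100% = vehicle without doxorubicin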); details: H69AR viability with doxorubicin, CellTiter-Glo luminescence; at 10 µM; hits give high values

Row | Structure (SMILES) | growth inhibition [1] [%] | growth inhibition [2] | viability [3] | viability [4] | inhibition [5] [%] | RAM network inhibition [6] [%] | viability increase [7] [%]
1 | COc1cc(C(c2sc3ncnn3c2O)N2CCN(c3ccccc3F)CC2)cc(OC)c1OC (configuration not stated) | 1.67 | -0.84% | 103% | 105% | 2.5 | 5.34 | 
2 | O=c1c2ccccc2[nH]c(=S)n1Cc1cccnc1 | 6.04 |  | 103% | 92.5% | -0.605 | 1.73 | -0.83
3 | CCOC(=O)CNC(=O)CSc1nnc(-c2ccco2)n1Cc1ccco1 | 6.66 |  | 97.2% | 98.2% | 0.765 | 3.76 | -2.83
4 | CCc1ccc(C2CC(c3ccccc3C)n3nc(N)nc3N2)cc1 (configuration not stated) | 7.95 | -3.1% | 87.5% | 79.6% | 0.19 | 6.27 | 
5 | Oc1c(C(c2cccs2)N2CCN(c3cccc(Cl)c3)CC2)sc2ncnn12 (configuration not stated) | -8.2 | 5.16% | 88.1% | 90.5% | 1.94 | 3.42 | 
6 | CN(C)S(=O)(=O)c1ccc(S(=O)(=O)N2CCN(CCC#N)CC2)cc1 | -0.96 | 2.05% | 102% | 101% | 0.005 | -1.81 | 
7 | Cc1noc(/C=C/N(C)C)c1S(=O)(=O)N1CCCC(C(=O)NC2CCCCC2C)C1 (configuration not stated) | -2.76 | -6.36% | 87.1% | 83.2% | 1.89 | 7.7 | 
8 | O=C(Cn1c(=O)oc2cc(S(=O)(=O)N3CCCC3)ccc21)NCc1ccccn1 | 8.21 | 0.96% | 107% | 104% | 1.01 | -0.87 | 
9 | O=C1Cc2ccccc2C(=O)N1CCc1ccccc1 | 12.3 | 66% (active) | 97.2% | 92.8% | 1.75 | 2.61 | 
10 | COc1ccc(-n2c(Cc3cc(=O)[nH]c(=O)[nH]3)nnc2SCC(=O)N2CCC(C)CC2)cc1 | -11.5 | 4.4% | 98.2% | 96.9% | 2.92 | 0.47 | 
11 | Clc1ccccc1CSc1nnc(-c2ccccn2)n1Cc1ccco1 | -5.1 |  | 74.8% | 79% | 1.92 | 2.52 | -5.33
12 | Cc1ccc(N2C(=O)Nc3ccc(Br)cc3C2(O)C(=O)NCCCN(C)C)cc1C (configuration not stated) | -7.06 | -9.65% | 91.7% | 98.7% | 0.615 | 3.58 | 
13 | COc1ccccc1C1CC(c2ccc(Cl)cc2Cl)Nc2nc(N)nn21 (configuration not stated) | -5.97 | 25.2% | 86.1% | 85% | 1.62 | 7.09 | 
14 | CCN1CCN(C(=O)C(NS(=O)(=O)c2ccc3nc(C)sc3c2)C(C)C)CC1 (configuration not stated) | -15.9 |  | 99.4% | 95.2% | 0.845 | -0.04 | -0.67
15 | CCOC(=O)/C=C1\SCC(=O)N1CCOc1cccc(Br)c1 | -18.6 | -29.1% | 85.5% | 80.4% | 2.75 | 3.37 | 
16 | Cc1noc(/C=C/N(C)C)c1S(=O)(=O)N1CCCC(C(=O)NCc2ccco2)C1 (configuration not stated) | 4.93 | -2.94% | 97.6% | 92.1% | 0.86 | 4.7 | 
17 | CCOc1ccc2nc3ccc4[nH]onc4c3c2c1 | 0.485 | 1.57% | 74.8% | 66.5% | 2.8 | 6.1 | 
18 | O=C1C=C(O)CC(c2ccc(Cl)cc2)C1 (configuration not stated) | -2.77 | 0.79% |  | 103% | -0.37 | 8.23 | 
19 | CC(NC(=O)CN1CCN(Cc2ccc(Cl)cc2)C1=O)c1ccc2c(c1)OCCO2 (configuration not stated) | 2.64 | -21.2% | 84.1% | 86.3% | -0.3 | 0.27 | 
20 | Cn1c(=O)[nH]c(=O)c2c1nc(SCC(=O)Nc1ccccc1)n2Cc1ccccc1 | -4.58 | 0.385% | 92% | 94.6% | 0.935 | 2.08 | 

Row | Structure (SMILES) | growth inhibition [1] [%] | growth inhibition [2] | viability [3] | viability [4] | inhibition [5] [%] | RAM network inhibition [6] [%] | viability increase [7] [%]
21 | COc1ccccc1CNC(=O)CN1CCN(Cc2ccc(Cl)cc2)C1=O | 7.3 | 10.3% | 98.3% | 92.5% | 1.5 | 0.67 | 
22 | CCOC(=O)c1c(N)sc2c(OC)c(Br)ccc12 | 21.3 |  | 99.8% | 102% | -2.46 | 5.62 | 0.76
23 | O=C(O)c1cc2c(s1)-c1ccccc1OC2 | 6.14 |  | 96.9% | 98.7% | 0.165 | -2.9 | -4.32
24 | c1cncc(-c2nnc(SCc3cccc4ccccc34)o2)c1 | -6.93 |  | 103% | 91% | 1.16 | 0.49 | -0.01
25 | CN(c1ccccc1)S(=O)(=O)c1ccc(C(=O)Nc2nccs2)cc1 | -17.4 | -19.6% | 84.8% | 83.3% | 3.73 | 4.85 | 
26 | COc1cc(C2CC(=O)N3CN(Cc4ccco4)CSC3=C2C#N)ccc1OCc1ccccc1 (configuration not stated) | 7.01 |  | 77.8% | 83.5% | 1.65 | 2.55 | -5.42
27 | Brc1ccc(CSc2ncn[nH]2)cc1 | -0.435 | 12.1% | 95.3% | 95.3% | 0.94 | 0.27 | 
28 | O=C(CSCc1ccc(Cl)cc1)NCC1CCCO1 (configuration not stated) | -7.79 | -2.08% | 102% | 101% | 1.34 | 3.99 | 
29 | CCOCCn1c(-c2ccc(OC)cc2)nc2ccccc21 | -16.9 | -10.7% | 93.6% | 82.8% | 1.63 | 5.07 | 
30 | O=C(CSc1nnc(Cn2c(=O)sc3ccccc32)n1CCc1ccccc1)N1CCCC1 | 2.63 |  | 97.9% | 94.9% | 2.82 | 7.13 | -3.62
31 | Cc1cc(/C=N/n2cnnc2)c(C)n1-c1ccc(OCc2ccccc2F)cc1 | -0.03 |  | 8.8% (active) | 13.7% (active) | 1.2 | 11.1 | -6.9
32 | Cc1onc(-c2ccccc2)c1C(=O)Nc1nnc(N(C)Cc2ccccc2)s1 | -12.4 | -20.5% | 89.8% | 88.8% | 1.02 | 9.12 | 
33 | Cc1ccc(Cl)cc1N1CCN(C(=O)c2cc3c(=O)n(C)c4ccccc4c3n2C)CC1 | -2.52 | 9.03% | 20.4% (active) | 23.5% (active) | 1.74 | 2.44 | 
34 | COc1ccc(OC)c(C2CC(=O)N3CN(c4ccc(C)c(Cl)c4)CSC3=C2C#N)c1 (configuration not stated) | -0.805 |  | 90.6% | 94.4% | 2.44 | 7.86 | -3.72
35 | CCc1nnc(NC(=O)c2ccc(S(=O)(=O)N(CC)CC)cc2)s1 | -7.41 | -3.27% | 104% | 90.9% | 1.52 | -0.37 | 
36 | Cc1noc(/C=C/N(C)C)c1S(=O)(=O)N1CCCC(C(=O)Nc2ccc3c(c2)OCO3)C1 (configuration not stated) | -1.3 | -0.88% | 89.1% | 89.7% | 2.2 | 7.17 | 
37 | Cc1cccc(N(C)c2cc(C)nc3nc(C)nn23)c1 | -14.5 | -6.39% | 64.8% | 53.3% | 2.03 | 5.5 | 
38 | CCCCc1ccc(-c2nc(-c3ccncc3)no2)cc1 | -16.1 | -3.25% | 65.8% | 75.9% | 3.17 | 3.23 | 
39 | CCCc1nc2sc3c(SCC(=O)NCc4ccco4)ncnc3c2c2c1CCC2 | -1.16 |  | 47.4% |  | 2.37 | 4.21 | -6.5

Reference: PubChem BioAssay
